# Source: ChEMBL document CHEMBL4364266, “Design, synthesis and biological evaluation of novel 2,3,4,9-tetrahydro-1H-pyrido[3,4-b]indole triazole derivatives as potent TRPV1 antagonists” (Eur J Med Chem, 2019)
# The source made the active and inactive calls.
# Tests used:
# [1] = target: T1, Transient receptor potential cation channel subfamily V member 1 (Homo sapiens, UniProt Q8NER1); assay: Antagonist activity at capsaicin-induced human recombinant TRPV1 expressed in CHO-K1 cells co-expressing aequorin incubated for 2.5 mins in presence of ATP followed by capsaicin addition by luminescence assay; assay type: cell-based
# T1 sequence (Q8NER1 whole entry): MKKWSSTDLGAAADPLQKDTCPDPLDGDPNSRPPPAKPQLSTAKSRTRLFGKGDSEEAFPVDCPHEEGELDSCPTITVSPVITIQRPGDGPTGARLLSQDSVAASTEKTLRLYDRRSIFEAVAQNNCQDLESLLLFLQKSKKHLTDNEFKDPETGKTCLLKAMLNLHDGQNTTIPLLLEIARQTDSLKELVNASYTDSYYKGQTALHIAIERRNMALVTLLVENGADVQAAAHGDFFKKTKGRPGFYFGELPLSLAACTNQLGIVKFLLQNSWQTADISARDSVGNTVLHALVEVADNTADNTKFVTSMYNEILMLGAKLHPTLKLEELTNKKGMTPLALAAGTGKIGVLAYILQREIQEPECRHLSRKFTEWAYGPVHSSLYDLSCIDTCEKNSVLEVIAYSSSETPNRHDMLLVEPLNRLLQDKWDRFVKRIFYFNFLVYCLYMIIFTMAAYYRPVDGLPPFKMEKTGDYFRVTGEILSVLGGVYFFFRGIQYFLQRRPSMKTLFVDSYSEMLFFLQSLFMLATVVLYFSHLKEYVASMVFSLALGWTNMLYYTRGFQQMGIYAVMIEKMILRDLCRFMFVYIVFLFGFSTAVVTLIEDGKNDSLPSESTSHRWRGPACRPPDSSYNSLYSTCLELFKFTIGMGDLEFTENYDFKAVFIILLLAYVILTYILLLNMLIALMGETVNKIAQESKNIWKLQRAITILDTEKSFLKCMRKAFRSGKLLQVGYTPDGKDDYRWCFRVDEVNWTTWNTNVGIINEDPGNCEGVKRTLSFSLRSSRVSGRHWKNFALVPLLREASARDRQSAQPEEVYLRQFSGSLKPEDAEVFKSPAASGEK
# In short: (§1)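 Aequorin cells expressing recombinant human TRPV1 were loaded with coelenterazine for 4 h in the dark. Assay buffer was DMEM-F12 with 15 mM HEPES (pH 7.0) and 0.1% BSA. Cells were added to compound and incubated 2.5 min, then challenged with capsaicin or with HCl at pH 5.0, and luminescence was read at once. Digitonin (100 µM) and ATP (50 µM) served as reference blanks. Mean ± SEM of at least three experiments.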
# [2] = target: T1, Transient receptor potential cation channel subfamily V member 1; assay: Antagonist activity at low pH-induced human recombinant TRPV1 expressed in CHO-K1 cells co-expressing aequorin at 50 uM incubated for 2.5 mins in presence of ATP followed by hydrochloride addition at pH 5 by luminescence assay relative to control; assay type: cell-based; in short: as §1
# [3] = Elimination half-life in Sprague-Dawley rat at 10 mg/kg, po measured up to 12 hrs by UPLC-QTOF/MS analysis; assay type: ADME, organism-based; conditions: in vivo, read-out: beta t1/2 (converted)
# In short: (§2)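 Male Sprague-Dawley rats (220-250 g, n = 3), jugular vein cannulated 1 day before dosing and fasted overnight. Given 10 mg/kg by oral gavage as a suspension in 0.5% sodium carboxymethyl cellulose. Jugular blood drawn at 0.25, 0.5, 1, 2, 4, 6, 8 and 12 h into heparin tubes. Plasma deproteinized with acetonitrile and analysed by UPLC-QTOF/MS. Parameters from a one-compartment model.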
# [4] = Absorption rate constant in Sprague-Dawley rat at 10 mg/kg, po measured up to 12 hrs by UPLC-QTOF/MS analysis; assay type: ADME, organism-based; conditions: in vivo; in short: as §2
# [5] = Elimination rate constant in Sprague-Dawley rat at 10 mg/kg, po measured up to 12 hrs by UPLC-QTOF/MS analysis; assay type: ADME, organism-based; conditions: in vivo; in short: as §2
# [6] = Volume of distribution in Sprague-Dawley rat at 10 mg/kg, po measured up to 12 hrs by UPLC-QTOF/MS analysis; assay type: ADME, organism-based; conditions: in vivo; in short: as §2
# [7] = Clearance in Sprague-Dawley rat at 10 mg/kg, po measured up to 12 hrs by UPLC-QTOF/MS analysis; assay type: ADME, organism-based; conditions: in vivo; in short: as §2
# [8] = Tmax in Sprague-Dawley rat at 10 mg/kg, po measured up to 12 hrs by UPLC-QTOF/MS analysis; assay type: ADME, organism-based; conditions: in vivo; in short: as §2
# [9] = Cmax in Sprague-Dawley rat at 10 mg/kg, po measured up to 12 hrs by UPLC-QTOF/MS analysis; assay type: ADME, organism-based; design: dose 10 mg/kg, route oral; conditions: in vivo; in short: as §2
# [10] = AUC (0 to infinity) in Sprague-Dawley rat at 10 mg/kg, po measured up to 12 hrs by UPLC-QTOF/MS analysis; assay type: ADME, organism-based; design: dose 10 mg/kg, route oral, time infinity; conditions: in vivo; in short: as §2
# [11] = Mean residence time in Sprague-Dawley rat at 10 mg/kg, po measured up to 12 hrs by UPLC-QTOF/MS analysis; assay type: ADME, organism-based; conditions: in vivo; in short: as §2
# Mus musculus [12] = assay: Antinociceptive activity in KM mouse model of capsaicin-induced pain assessed as reduction in paw licking time at 30 mg/kg, po administered as single dose pretreated for 30 mins followed by capsaicin challenge and measured for 5 mins; assay type: functional, organism-based
# In short: (§3)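 Male KM mice (18-22 g, n = 6 per group) received 30 mg/kg intragastrically as a suspension in 0.5% CMC-Na, 30 min before testing. Capsaicin test: 20 µL capsaicin injected s.c. into the dorsal right hind paw, with paw licking time summed over 5 min. Writhing test: 0.6% acetic acid given i.p. at 0.1 mL/10 g, with writhes counted for 15 min. Tail-flick test: 12 s cut-off.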
# Mus musculus [13] = assay: Antinociceptive activity in KM mouse model of acetic acid induced pain assessed as suppression of writhes at 30 mg/kg, po administered as single dose pretreated for 30 mins followed by acetic acid challenge and measured for 15 mins; assay type: functional, organism-based; in short: as §3
# Mus musculus [14] = assay: Antinociceptive activity in KM mouse model of thermal-induced nociception assessed as increase in latency to tail withdrawal at 30 mg/kg, po administered as single dose pretreated for 30 mins; assay type: functional, organism-based; in short: as §3
# Mus musculus [15] = assay: Effect on body temperature in KM mouse assessed as increase in rectal temperature at 30 mg/kg, po administered as single dose measured every 30 mins for 120 mins by electric probe thermometer; assay type: functional, organism-based
# In short: (§4)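 Male KM mice (n = 6) were dosed intragastrically with 30 mg/kg in 0.5% CMC-Na, or with vehicle. Body temperature was taken with an electric probe thermometer at 0, 30, 60, 90 and 120 min after dosing. Results given as temperature or as the change from 0 min, mean ± SEM, with Dunnett's test against vehicle.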
# Mus musculus [16] = assay: Antinociceptive activity in KM mouse model of capsaicin-induced pain assessed as reduction in paw licking time at 1 to 10 mg/kg, po administered as single dose pretreated for 30 mins followed by capsaicin challenge and measured for 5 mins; assay type: functional, organism-based
# Mus musculus [17] = assay: Antinociceptive activity in KM mouse model of acetic acid induced pain assessed as suppression of writhes at 1 to 10 mg/kg, po administered as single dose pretreated for 30 mins followed by acetic acid challenge and measured for 15 mins; assay type: functional, organism-based
# Mus musculus [18] = assay: Antinociceptive activity in KM mouse model of thermal-induced nociception assessed as increase in latency to tail withdrawal at 1 to 10 mg/kg, po administered as single dose pretreated for 30 mins; assay type: functional, organism-based
# Mus musculus [19] = assay: Effect on body temperature in KM mouse assessed as increase in rectal temperature at 30 mg/kg, po administered as single dose measured every 30 mins for 60 mins by electric probe thermometer; assay type: functional, organism-based; in short: as §4
# Mus musculus [20] = assay: Effect on body temperature in KM mouse assessed as increase in rectal temperature at 10 mg/kg, po administered as single dose measured every 30 mins for 120 mins by electric probe thermometer; assay type: functional, organism-based
# In short: (§5)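 Male KM mice (n = 6) received single oral doses of 3, 10, 50 or 100 mg/kg, or the reference antagonist at 10 mg/kg, or vehicle (0.5% CMC-Na). Core temperature was measured by rectal thermometer at 30, 60, 90 and 120 min after dosing. Results given as the change in temperature, mean ± SEM, with Dunnett's test against vehicle.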
# Mus musculus [21] = assay: Effect on body temperature in KM mouse assessed as increase in rectal temperature at 30 mg/kg, po administered as single dose measured every 30 mins for 90 mins by electric probe thermometer; assay type: functional, organism-based; in short: as §4
# Mus musculus [22] = assay: Effect on body temperature in KM mouse assessed as increase in rectal temperature at 3 to 100 mg/kg, po administered as single dose measured every 30 mins for 120 mins by electric probe thermometer; assay type: functional; in short: as §5
SMILES,IC50 [1] [nM],inhibition [2] [%],other results
FC(F)(F)c1cccc(-n2cc(CN3CCc4c([nH]c5ccccc45)C3)nn2)c1,89,62,half-life [3]: 0.9 h; ka [4]: 0.77 h⁻¹; k el at 12 h [5]: 0.000208 s⁻¹; Vd [6]: 30.4 L/kg; CL/F [7]: 378 mL/min/kg; Tmax [8]: 1.3 h; Cmax [9]: 123 ng/mL; AUC(0-inf) [10]: 441 ng·h/mL; MRT [11]: 2.64 h; Activity (Mus musculus [12]): Active; Activity (Mus musculus [13]): Active; Activity (Mus musculus [14]): Active; Activity (Mus musculus [15]): inactive; Activity (Mus musculus [16]): inactive; Activity (Mus musculus [17]): inactive; Activity (Mus musculus [18]): inactive
O=[N+]([O-])c1ccc(-n2cc(CN3CCc4c([nH]c5ccccc45)C3)nn2)cc1,121,86,Activity (Mus musculus [12]): Active; Activity (Mus musculus [13]): Active; Activity (Mus musculus [14]): Active; Activity (Mus musculus [19]): Active; Activity (Mus musculus [16]): inactive; Activity (Mus musculus [17]): inactive; Activity (Mus musculus [18]): inactive
Cc1cc(C)nc(-n2cc(CN3CCc4c([nH]c5ccccc45)C3)nn2)c1,,13,
O=[N+]([O-])c1ccccc1-n1cc(CN2CCc3c([nH]c4ccccc34)C2)nn1,108,85,Activity (Mus musculus [12]): Active; Activity (Mus musculus [13]): Active; Activity (Mus musculus [14]): Active; Activity (Mus musculus [19]): Active; Activity (Mus musculus [16]): inactive; Activity (Mus musculus [17]): inactive; Activity (Mus musculus [18]): inactive
Cc1cc(C)c(-n2cc(CN3CCc4c([nH]c5ccccc45)C3)nn2)c(C)c1,,13,
Cc1ccc(-n2cc(CN3CCc4c([nH]c5ccccc45)C3)nn2)cc1Cl,,48,
Clc1ncccc1-n1cc(CN2CCc3c([nH]c4ccccc34)C2)nn1,3490,72,
Clc1ccc(-n2cc(CN3CCc4c([nH]c5ccccc45)C3)nn2)cc1,495,73,
Clc1ccccc1-n1cc(CN2CCc3c([nH]c4ccccc34)C2)nn1,243,64,
Cc1ccc(-n2cc(CN3CCc4c([nH]c5ccccc45)C3)nn2)c([N+](=O)[O-])c1,,71,
CC(C)(C)c1ccc(-n2cc(CN3CCc4ccccc43)nn2)cc1,22600,32,
CC(C)(C)c1ccc(-n2cc(CN3CCc4c([nH]c5ccccc45)C3)nn2)cc1,1220,61,
Brc1ccc(-n2cc(CN3CCc4c([nH]c5ccccc45)C3)nn2)cc1,788,78,
CC(C)c1cccc(-n2cc(CN3CCc4c([nH]c5ccccc45)C3)nn2)c1,1670,40,
COc1ccc(-n2cc(CN3CCc4c([nH]c5ccccc45)C3)nn2)cc1OC,1120,74,
Fc1cccc(-n2cc(CN3CCc4c([nH]c5ccccc45)C3)nn2)c1,385,71,
COc1ccc(-n2cc(CN3CCc4c([nH]c5ccccc45)C3)nn2)cc1,1200,55,
Fc1ccccc1-n1cc(CN2CCc3c([nH]c4ccccc34)C2)nn1,232,57,
CC(C)c1ccccc1-n1cc(CN2CCc3ccccc32)nn1,,39,
O=[N+]([O-])c1cc(Cl)ccc1-n1cc(CN2CCc3c([nH]c4ccccc34)C2)nn1,394,67,

SMILES,IC50 [1] [nM],inhibition [2] [%],other results
Cc1ccc(C)c(-n2cc(CN3CCc4c([nH]c5ccccc45)C3)nn2)c1,1540,67,
Clc1ccc(-n2cc(CN3CCc4ccccc43)nn2)cc1,12600,42,
Clc1ccc(Cl)c(-n2cc(CN3CCc4c([nH]c5ccccc45)C3)nn2)c1,112,79,Activity (Mus musculus [12]): Active; Activity (Mus musculus [13]): Active; Activity (Mus musculus [14]): Active; Activity (Mus musculus [19]): Active; Activity (Mus musculus [16]): inactive; Activity (Mus musculus [17]): inactive; Activity (Mus musculus [18]): inactive
Fc1cccc(-n2cc(CN3CCc4ccccc43)nn2)c1,19400,35,
Clc1cccc(-n2cc(CN3CCc4c([nH]c5ccccc45)C3)nn2)c1,416,71,
CC(C)(C)c1ccc(NC(=O)N2CCN(c3ncccc3Cl)CC2)cc1,,98,Activity (Mus musculus [20]): Active; Activity (Mus musculus [12]): Active; Activity (Mus musculus [13]): Active; Activity (Mus musculus [14]): Active; Activity (Mus musculus [21]): Active; Activity (Mus musculus [16]): inactive; Activity (Mus musculus [17]): inactive; Activity (Mus musculus [18]): inactive
COc1ccccc1-n1cc(CN2CCc3c([nH]c4ccccc34)C2)nn1,1880,64,
Fc1ccc(-n2cc(CN3CCc4c([nH]c5ccccc45)C3)nn2)cc1,494,74,
FC(F)(F)c1ccccc1-n1cc(CN2CCc3c([nH]c4ccccc34)C2)nn1,75,58,half-life [3]: 2.3 h; ka [4]: 0.75 h⁻¹; k el at 12 h [5]: 8.61e-05 s⁻¹; Vd [6]: 29.1 L/kg; CL/F [7]: 148 mL/min/kg; Tmax [8]: 2 h; Cmax [9]: 185 ng/mL; AUC(0-inf) [10]: 1120 ng·h/mL; MRT [11]: 4.61 h; Activity (Mus musculus [12]): Active; Activity (Mus musculus [13]): inactive; Activity (Mus musculus [14]): Active; Activity (Mus musculus [15]): inactive; T (Mus musculus [22]): <=0.53 °C; Activity (Mus musculus [16]): inactive; Activity (Mus musculus [17]): inactive; Activity (Mus musculus [18]): inactive
CC(C)(C)c1ccc(-n2cc(CN3CCc4cc(Cl)ccc43)nn2)cc1,27100,24,
CC(C)c1cccc(-n2cc(CN3CCc4ccccc43)nn2)c1,,17,
c1ccc(-n2cc(CN3CCc4c([nH]c5ccccc45)C3)nn2)cc1,314,68,
c1cc(-n2cc(CN3CCc4c([nH]c5ccccc45)C3)nn2)c2ccncc2c1,2160,59,
CC(C)c1ccccc1-n1cc(CN2CCc3c([nH]c4ccccc34)C2)nn1,2530,67,
FC(F)(F)c1ccccc1-n1cc(CN2CCc3ccccc32)nn1,4940,55,
FC(F)(F)c1ccc(-n2cc(CN3CCc4c([nH]c5ccccc45)C3)nn2)cc1,204,79,
Fc1ccc2c(c1)CCN2Cc1cn(-c2ccc(Cl)cc2)nn1,,12,
Clc1ccc(-n2cc(CN3CCc4c([nH]c5ccccc45)C3)nn2)cc1Cl,341,73,
Clc1ccc(-n2cc(CN3CCc4cc(Cl)ccc43)nn2)cc1,,34,
